For one data set, the system named is Acinetobacter baumannii. Kind of data set: Antimicrobial growth against Acinetobacter baumannii ATCC 19606 assessed as microbial growth inhibition incubated for 16 to 20 hrs by broth microdilution method. The data set is classed as functional. The note with it: time 16-20 hrs. Summed up:
(§1)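 Broth microdilution in MH broth, pH 7.4. An overnight LB colony culture (37 °C, 180 rpm) was diluted to OD600 0.022, giving about 5 × 10^5 CFU per well. MTT was then added, and MIC was read by eye as the lowest concentration without visible growth. Two independent duplicates were run.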
For orientation: Dilution methods test growth across graded concentrations, often in twofold steps.

For data set [1], the system named is Pseudomonas aeruginosa. Description: Antimicrobial activity against Pseudomonas aeruginosa PAO1 assessed as microbial growth inhibition incubated for 16 to 20 hrs by broth microdilution method. Format: functional. The following applies: time 16-20 hrs. The method in brief: as §1
A further data set deals with Klebsiella pneumoniae. Description: Antimicrobial activity against Klebsiella pneumoniae NCTC418 assessed as microbial growth inhibition incubated for 16 to 20 hrs by broth microdilution method. Format: functional. The note with it: time 16-20 hrs. Summed up:
(§2)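 Broth microdilution in Mueller–Hinton broth pH 7.4. Overnight LB colony culture diluted to OD600 0.022; roughly 5 × 10^5 CFU final inoculum. Static incubation at 37 °C for 16–20 h, then MTT added at room temperature. MIC is the lowest concentration with no visible growth, read by eye. Two independent duplicates.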

In the next data set the test system is Staphylococcus aureus. Kind of data set: Antimicrobial activity against methicillin-resistant Staphylococcus aureus COL assessed as microbial growth inhibition incubated for 16 to 20 hrs by MTT assay. Format: functional. The following applies: time 16-20 hrs. The method in brief: as §2
For orientation: Tetrazolium assays rely on reduction of a dye to a coloured formazan, in cell work by metabolically active cells.

The subject of another data set is Erythrocyte. Kind of data set: Hemolytic activity in human RBC incubated for 4 hrs by visual analysis. Format: toxicity, cell-based.
Data set [2] has as its system Pseudomonas aeruginosa. Description: Antimicrobial activity against Pseudomonas aeruginosa PAO1 assessed as bacterial killing at 8 ug/ml measured after 1 hr by time-kill assay. The note with it: dose 8.0 µg/ml. Format: functional, organism-based. Summed up: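 P. aeruginosa PAO1 from an overnight LB culture was diluted to 2 × 10^6 CFU/mL in MH, pH 7.4, then mixed 1:1 with peptide in MH and incubated at 37 °C with shaking at 180 rpm. Survivors were counted by plating 10-fold dilutions on LB agar at 0–6 h (37 °C, 10 h). Done in triplicate.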

Another data set deals with Cell membrane. Description: Induction of membrane disruption in bacterial membrane mimic EYPG vesicles assessed as carboxyfluorescein leakage at 10 ug/ml measured after 240 secs by fluorescence based assay. The data set is classed as subcellular. The note with it: dose 10.0 µg/ml, time 240.0 sec.
Data set [3] can be described thus: Induction of membrane disruption in eukaryotic inner membrane mimic EYPC vesicles assessed as carboxyfluorescein leakage at 10 ug/ml measured after 240 secs by fluorescence based assay. The data set is classed as cell membranes. The note with it: dose 10.0 µg/ml, time 240.0 sec.
Another data set has as its system Burkholderia cenocepacia. Kind of data set: Antimicrobial activity against multidrug-resistant Burkholderia cenocepacia assessed as microbial growth inhibition incubated for 16 to 20 hrs by broth microdilution method. Format: functional. The note with it: time 16-20 hrs. Summed up: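 Broth microdilution in Mueller–Hinton broth pH 7.4. Peptides serially diluted 1/2 from 2 mg/mL water stocks over 0.5–64 μg/mL. Overnight LB colony culture diluted to OD600 0.022; roughly 5 × 10^5 CFU final inoculum. Static incubation at 37 °C for 16–20 h, then MTT added at room temperature. MIC is the lowest concentration with no visible growth, read by eye. Two independent duplicates.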

The subject of the next data set is Escherichia coli. Kind of data set: Antimicrobial activity against Escherichia coli W3110 assessed as microbial growth inhibition incubated for 16 to 20 hrs by broth microdilution method. The data set is classed as functional. The note with it: time 16-20 hrs. Summed up: as §1
For the next data set, the system named is HEK293. Description: Cytotoxicity against HEK293 cells assessed as reduction in cell viability at 0 to 200 uM incubated for 24 hrs by Alamar blue assay. Format: toxicity, cell-based. The note with it: human, hek293, 24 h, dose 0-200 µM. The method in brief: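 HEK293 cells were kept in DMEM with 10% FBS and penicillin/streptomycin, seeded at 4000 cells/well the day before, then exposed to peptide at 0–200 μM for 24 h at 37 °C, 5% CO2. Viability was read with 10% AlamarBlue for 3–5 h (ex 560/em 590 nm), normalized to untreated cells.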
Background: Resazurin is reduced to fluorescent resorufin, in cell work by metabolically active cells.

Data set [4] in a line: Proteolytic stability in human serum assessed as drug degradation at 200 uM incubated for 10 mins by RP-HPLC analysis. The data set is classed as ADME, cell-free.

Converted amounts (≈) assume the structure as drawn. The source made the active and inactive calls. Non-standard residues stand in square brackets, D forms with d. Residues, ends and D or L forms follow the SMILES beside them.

A word on the MIC: it is the smallest concentration in the dilution series that meets the test's criterion for growth inhibition. `CC(C)C[C@H](NC(=O)[C@H](CC(C)C)NC(=O)[C@H](CC(C)C)NC(=O)[C@@H](CCCCN)NC(=O)[C@H](CC(C)C)NC(=O)[C@H](CC(C)C)NC(=O)[C@@H](CCCCN)NC(=O)[C@H](CC(C)C)NC(=O)[C@H](CC(C)C)NC(=O)[C@@H](CCCCN)NC(=O)[C@@H](CCCCN)NC(=O)[C@H](CC(C)C)NC(=O)[C@H](CC(C)C)NC(=O)[C@H](CC(C)C)NC(=O)[C@@H](CCCCN)NC(=O)[C@H](CC(C)C)NC(=O)[C@H](CC(C)C)NC(=O)[C@@H](CCCCN)NC(=O)[C@H](CC(C)C)NC(=O)[C@H](CC(C)C)NC(=O)[C@@H](CCCCN)NC(=O)[C@H](N)CCCCN)C(N)=O` (H-[dK][dK]LL[dK]LL[dK]LLL[dK][dK]LL[dK]LL[dK]LLL-NH2): the MIC in the data set with Acinetobacter baumannii, in the data set with Pseudomonas aeruginosa [1], in the data set with Klebsiella pneumoniae and in the data set on Staphylococcus aureus was above 64 µg/mL throughout. The molecule also registered an MHC in the data set on Erythrocyte below 15.6 µg/mL.

The molecule `CC(C)C[C@H](NC(=O)[C@H](CCCCN)NC(=O)[C@H](N)CCCCN)C(=O)N[C@@H](CC(C)C)C(=O)N[C@@H](CCCCN)C(=O)N[C@@H](CC(C)C)C(=O)N[C@@H](CC(C)C)C(=O)N[C@@H](CCCCN)C(=O)N[C@@H](CC(C)C)C(=O)N[C@@H](CC(C)C)C(=O)N[C@H](CC(C)C)C(N)=O` showed an MHC in the data set on Erythrocyte of 62.5 µg/mL. Further, the result in the data set with Pseudomonas aeruginosa [2] was Active.

As for H-RRLLRLLRLLL-NH2, the MIC with Pseudomonas aeruginosa [1] amounted to 8 µg/mL. The MHC with Erythrocyte is 15.6 µg/mL. Also, the Activity in the data set on Cell membrane amounted to 30%; in [3], 99%.

Molecule `CC(C)C[C@H](NC(=O)[C@H](CC(C)C)NC(=O)[C@H](CCCCN)NC(=O)[C@H](CC(C)C)NC(=O)[C@H](CC(C)C)NC(=O)[C@@H](CCCCN)NC(=O)[C@H](N)CCCCN)C(=O)N[C@@H](CCCCN)C(=O)N[C@@H](CC(C)C)C(=O)N[C@@H](CC(C)C)C(=O)N[C@H](CC(C)C)C(N)=O` registered an MHC with Erythrocyte of 125 µg/mL. In the data set with Burkholderia cenocepacia, the MIC is above 64 µg/mL. Moreover, in the data set on Pseudomonas aeruginosa [2], the outcome was Active.

Consider H-RRIIRIIRIII-NH2, for which the MIC worked out at 8 µg/mL in the data set with Acinetobacter baumannii; 64 µg/mL with Pseudomonas aeruginosa [1]; 16 µg/mL in the data set with Escherichia coli; 16 µg/mL in the data set on Klebsiella pneumoniae; 16 µg/mL in the data set with Staphylococcus aureus. In addition, the MHC in the data set with Erythrocyte was 62.5 µg/mL. For the same molecule, the Activity was 99% in the data set with Cell membrane and 39% in data set [3].

H-KKLLKLLKLLLKKLLKLLKLLL-NH2: the MIC in the data set on Acinetobacter baumannii, in the data set on Pseudomonas aeruginosa [1], with Escherichia coli, in the data set on Klebsiella pneumoniae and with Staphylococcus aureus was above 64 µg/mL each time. The molecule also came in with an MHC in the data set on Erythrocyte below 15.6 µg/mL.

As to `CC(C)C[C@H](NC(=O)[C@H](CC(C)C)NC(=O)[C@H](CC(C)C)NC(=O)[C@H](CCCCN)NC(=O)[C@H](CC(C)C)NC(=O)[C@H](CC(C)C)NC(=O)[C@H](CCCCN)NC(=O)[C@H](CC(C)C)NC(=O)[C@H](CC(C)C)NC(=O)[C@H](CCCCN)NC(=O)[C@@H](N)CCCCN)C(N)=O`, the MHC in the data set on Erythrocyte turned out to be 125 µg/mL. Also, the Activity result in the data set with HEK293 was “Non-Toxic”.

For `CC(C)C[C@@H](NC(=O)[C@@H](CC(C)C)NC(=O)[C@@H](CC(C)C)NC(=O)[C@H](CCCCN)NC(=O)[C@@H](CC(C)C)NC(=O)[C@@H](CC(C)C)NC(=O)[C@H](CCCCN)NC(=O)[C@@H](CC(C)C)NC(=O)[C@@H](CC(C)C)NC(=O)[C@H](CCCCN)NC(=O)[C@@H](N)CCCCN)C(N)=O`, the MHC with Erythrocyte worked out at 250 µg/mL. Moreover, the Stability result in data set [4] is listed as “Unstable”.

As to `CC[C@H](C)[C@H](NC(=O)[C@@H](NC(=O)[C@@H](NC(=O)[C@@H](CCCNC(=N)N)NC(=O)[C@@H](NC(=O)[C@@H](NC(=O)[C@@H](CCCNC(=N)N)NC(=O)[C@@H](NC(=O)[C@@H](NC(=O)[C@@H](CCCNC(=N)N)NC(=O)[C@H](N)CCCNC(=N)N)[C@@H](C)CC)[C@@H](C)CC)[C@@H](C)CC)[C@@H](C)CC)[C@@H](C)CC)[C@@H](C)CC)C(N)=O` (H-[dR][dR]II[dR]II[dR]III-NH2), the MIC in the data set on Acinetobacter baumannii was 8 µg/mL (≈ 5.58 µM); with Pseudomonas aeruginosa [1], 4 µg/mL (≈ 2.79 µM); in the data set with Escherichia coli, 8 µg/mL (≈ 5.58 µM); in the data set with Klebsiella pneumoniae it was 32 µg/mL (≈ 22.3 µM); in the data set with Staphylococcus aureus it was 8 µg/mL (≈ 5.58 µM). This molecule gave an MHC with Erythrocyte of 250 µg/mL. Further, the Activity was 98% in the data set on Cell membrane and 8% in data set [3].

Molecule `CC(C)C[C@H](NC(=O)[C@H](CC(C)C)NC(=O)[C@H](CC(C)C)NC(=O)[C@H](CCCCN)NC(=O)[C@H](CC(C)C)NC(=O)[C@H](CC(C)C)NC(=O)[C@H](CCCCN)NC(=O)[C@@H](CC(C)C)NC(=O)[C@H](CC(C)C)NC(=O)[C@@H](CCCCN)NC(=O)[C@@H](N)CCCCN)C(N)=O` had an MHC in the data set with Erythrocyte below 15.6 µg/mL. Also, the MIC in the data set with Burkholderia cenocepacia is above 64 µg/mL.
